Compound activity: PubChem, Broad Institute
An excerpt weighted towards active compounds, which were near 2.9% of everything screened.
SIRT5 inh: SIRT5 desuccinylase inhibitors, primary screen, biochemical, fluorescence imaging, single point, set 5 | NAD-dependent protein deacylase sirtuin-5, mitochondrial (Homo sapiens), Q9NXA8 | Purified SirT5, succinyl-peptide AMC, trypsin-coupled fluorescence | inhibition, % at 15 µM | hit rate 1.1% among 330,000; in the data active = inhibition above about 15%; inconclusive = no clear call, values can overlap the other calls
Target sequence (Q9NXA8 whole entry, looked up): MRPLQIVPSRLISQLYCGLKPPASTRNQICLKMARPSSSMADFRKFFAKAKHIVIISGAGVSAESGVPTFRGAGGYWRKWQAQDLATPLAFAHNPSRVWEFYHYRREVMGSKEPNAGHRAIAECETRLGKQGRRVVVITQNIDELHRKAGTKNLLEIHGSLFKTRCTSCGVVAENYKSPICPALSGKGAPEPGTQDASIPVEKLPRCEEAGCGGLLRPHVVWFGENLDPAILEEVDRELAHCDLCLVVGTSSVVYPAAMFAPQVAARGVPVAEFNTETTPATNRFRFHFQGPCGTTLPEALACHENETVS
C2C12 statin: suppressors of statin myotoxicity in C2C12 myotubes, primary screen, cell-based, single point, plate reader. C2C12 myotubes + simvastatin, ATP luminescence, 48 h; scaled: DMSO 0, geranylgeraniol control 100. rescue of ATP level, % at 7.49 µM. hit rate 0.78% among 330,000. AID 602340, 2012;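 active = mean ATP rescue above about 67%, or every replicate alone reaching that limit, limit read from the data, passing the limit was not always enough; inconclusive = no clear call, values can overlap the other calls; inactive = mean under the limit and some replicate under it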;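 also: myotubes were challenged with 10 µM simvastatin during compound exposure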
S100A4 inh HTS: inhibitors of S100A4-myosin IIA peptide binding, primary screen, biochemical, fluorescence polarization, TAMRA-MyoIIA peptide; Protein S100-A4 (Homo sapiens), P26447; inhibition, % at 10.7 µM; hit rate 0.14% among 360,000; AID 652163, 2013;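 active = mean inhibition of at least 70% across replicates, with every replicate also reaching that level; inconclusive = mean inhibition reaches 70% but some replicates fall short; inactive = mean inhibition below 70%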
Target sequence (P26447 whole entry, looked up): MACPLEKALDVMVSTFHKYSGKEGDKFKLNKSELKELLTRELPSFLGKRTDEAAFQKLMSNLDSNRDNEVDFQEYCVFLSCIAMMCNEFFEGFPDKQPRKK
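assay system = human S100A4 monomer with TAMRA-labelled myosin IIA peptide | also added = labelled myosin peptide probe, 5 nM | incubation = 5 min between mix addition and reading | control set = DMSO and TFP controls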
DENV2 CPE: inhibitors of DENV2 cytopathic effect, primary screen, cell-based, plate reader, single concentration; DENV2-infected cells, cytopathic effect rescue; CPE inhibition, % at 9.99 µM; hit rate 1.7% among 350,000; in the data active = CPE inhibition above about 20%, passing the limit was not always enough; inconclusive = no clear call, values can overlap the other calls; tested in BHK-21 cells;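 also: 0% = median of neutral control wells and 100% = median of positive control wells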
PGC1a acetyl inh: inhibitors of PGC1a acetylation signal, primary screen, cell-based, U2OS, AlphaScreen, inhibitor mode; AlphaScreen anti-acetyl-lysine; with virally co-expressed GCN5 acetyltransferase; inhibition, % at 15.6 µM; hit rate 0.17% among 350,000; AID 651687, 2012;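 active = every replicate shows inhibition of at least 40%; inconclusive = mean inhibition at least 40% but some replicate below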;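 also: 0% = neutral control wells and 100% = positive control wells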
* hit, by the source's call.

Screening C[C@@H]1CCCCO[C@H](CN(C)C(=O)Nc2ccc(C(F)(F)F)cc2)[C@@H](C)CN([C@@H](C)CO)C(=O)c2cc(NC(=O)C3CCCCC3)ccc2O1 returned SIRT5 inh 4, C2C12 statin -29, S100A4 inh HTS 7, DENV2 CPE 22* and PGC1a acetyl inh 9.
COCCNC(=O)C1(C)CCN(C(=O)c2cc(C(C)(C)C)nn2C)C1 (stereo unspecified) was read as C2C12 statin 5, S100A4 inh HTS -2, DENV2 CPE 38* and PGC1a acetyl inh -1.
CSc1n[nH]c(NC(=O)c2c(-c3c(Cl)cccc3Cl)noc2C)n1 was read as SIRT5 inh -2, C2C12 statin -7, S100A4 inh HTS 2, DENV2 CPE -5 and PGC1a acetyl inh 65*.
For O=C(CC1CC1)N1CC2(C1)[C@@H](c1ccccc1)[C@@H](CO)N2Cc1cccc(F)c1 the results were SIRT5 inh 19*, S100A4 inh HTS 0, DENV2 CPE 1 and PGC1a acetyl inh 13.
For CN1c2ccc(-c3ccc(F)cc3)cc2[C@@H]2[C@@H](CCN2C(=O)c2ccncc2)[C@@H]1CO the results were SIRT5 inh 19*, C2C12 statin -22, S100A4 inh HTS 1, DENV2 CPE -4 and PGC1a acetyl inh -15.
For O=C1CN(S(=O)(=O)Cc2ccccc2)C[C@H]2[C@H](c3ccc(C#Cc4ccc(F)cc4)cc3)[C@@H](CO)N12 the results were SIRT5 inh 7, S100A4 inh HTS -21, DENV2 CPE 38* and PGC1a acetyl inh -5.
Screening COC(=O)[C@@]1(CCS(=O)(=O)c2ccccc2)N=C(c2ccc(OCCCO)cc2)O[C@H]1c1ccccc1CN=[N+]=[N-] returned SIRT5 inh 1, S100A4 inh HTS 5, DENV2 CPE 22* and PGC1a acetyl inh -20.
Screening C[C@@H]1CN([C@@H](C)CO)C(=O)c2cc(NC(=O)Cc3cn(C)c4ccccc34)ccc2O[C@H]1CN(C)Cc1ccc(C(=O)Nc2ccccc2N)cc1 returned SIRT5 inh 17*, C2C12 statin 24, S100A4 inh HTS -45, DENV2 CPE -6 and PGC1a acetyl inh 8.
Screening COc1ccc(OC)c(-c2nnc(SCC(=O)N3CCCc4ccccc43)o2)c1 returned C2C12 statin 14 and PGC1a acetyl inh 4.
Screening COC(=O)[C@]12CCCCC=C1N(CCC1=CCCCC1)C(=O)[C@H](CC(=O)NCc1ccc(OC)c(OC)c1)C2 returned SIRT5 inh -1, S100A4 inh HTS -1 and DENV2 CPE 4.
Screening O=C(C[C@H]1CC[C@@H]2[C@H](COC[C@H](O)CN2Cc2ccc(Cl)cc2)O1)NCCc1ccccc1 returned SIRT5 inh 2, C2C12 statin 21, S100A4 inh HTS 2, DENV2 CPE 1 and PGC1a acetyl inh -2.
Screening C[C@H]1CN([C@@H](C)CO)C(=O)Cc2cc(NC(=O)Nc3ccc(F)cc3)ccc2O[C@H]1CN(C)C(=O)Nc1ccc(F)cc1 returned SIRT5 inh 16*, C2C12 statin -5, S100A4 inh HTS 7, DENV2 CPE -2 and PGC1a acetyl inh 2.
For CCC(=O)N(C)C[C@H]1Oc2cc(Br)ccc2S(=O)(=O)N([C@H](C)CO)C[C@H]1C the results were SIRT5 inh -3, C2C12 statin -7, S100A4 inh HTS -3, DENV2 CPE 16 and PGC1a acetyl inh 2.
Screening CCC(C)[C@H]1CNCCN1CCc1cc(C(F)(F)F)cc(C(F)(F)F)c1 (stereo partly specified) returned C2C12 statin -12, S100A4 inh HTS 1, DENV2 CPE 44* and PGC1a acetyl inh -8.
C/C=C/c1ccc2c(c1)O[C@@H](CN(C)S(=O)(=O)c1ccc(C)cc1)[C@@H](C)CN([C@@H](C)CO)S2(=O)=O was read as SIRT5 inh 3, C2C12 statin 53, S100A4 inh HTS 5, DENV2 CPE 3 and PGC1a acetyl inh -13.
